# KCNK3 inh: human KCNK3 channel inhibitors, primary screen, CHO cells, FluxOR thallium flux, B-score | Potassium channel subfamily K member 3 (Homo sapiens), O14649 | FluxOR fluorescence; stronger effect = lower value | B-score at 10 µM | 340,000 compounds, 0.84% hits;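 active = B-score under library mean minus 4 SD, starting fluorescence ratio at most library mean plus 5 SD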;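 note: more negative B-score means stronger inhibition of thallium flux through KCNK3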
# KCNQ1 act: potentiators or activators of KCNQ1 channel, primary screen, cell-based, thallium flux, high-throughput | Potassium voltage-gated channel subfamily KQT member 1 (Homo sapiens), P51787 | CHO-K1 KCNQ1, thallium flux FluxOR fluorescence; stronger effect = higher value | B-score at 10 µM | 310,000 compounds, 0.35% hits | AID 2648, 2010;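 active = fluorescence ratio B-score, a plate-corrected score, at least three library SD, with initial intensity B-score within 5 SD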
#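 assay system = CHO-K1 cells stably expressing KCNQ1 | medium = assay buffer, equal DMSO in all wells | timing = 37 °C overnight plating, 90-min dark dye load, 20-min compound pretreatment | measured by = kinetic FluxOR thallium fluorescence, 10-s 1-Hz baseline, 110-s post-stimulus read | measure = fluorescence change relative to baseline, converted to B score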
# KCNQ1 inh: inhibitors of human KCNQ1 channel, primary screen, cell-based, thallium flux, high-throughput. AID 2642, 2010. CHO-K1 KCNQ1, FluxOR thallium flux fluorescence; stronger effect = higher value. B-score at 10 µM. 310,000 compounds, 1.3% hits;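 active = compounds whose thallium flux B-score, printed positive for inhibition, exceeds three library SD while starting fluorescence stays within three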;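 note: channel opened by potassium depolarization with thallium stimulus after 20 min compound exposure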
# hERG protect: hERG rescue from dofetilide block, primary screen, cell-based, CHO-hERG, FluxOR thallium flux, dofetilide IC70. Voltage-gated inwardly rectifying potassium channel KCNH2 (Homo sapiens), Q12809. dofetilide IC70 present. 310,000 compounds, 0.51% hits. activation (rescue from dofetilide block), less the hit threshold, % at 10 µM;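 active = activation above the mean of controls blocked by dofetilide plus 5 SD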;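 note: thallium influx through hERG after potassium depolarization seen as dye fluorescence rise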
# KCNK9 block: KCNK9 potassium channel inhibitors, primary screen, HEK293 cells, thallium flux. B-score at 10 µM. AID 488922, 2010. 310,000 compounds, 1.2% hits. FluxOR thallium flux fluorescence; stronger effect = lower value;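 active = ratio B-score over 3 SD below the library mean, with starting fluorescence within 5 SD of its mean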;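 note: negative B-score means less thallium flux so channel inhibition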
# Target sequence (Q9NPC2 whole entry, looked up): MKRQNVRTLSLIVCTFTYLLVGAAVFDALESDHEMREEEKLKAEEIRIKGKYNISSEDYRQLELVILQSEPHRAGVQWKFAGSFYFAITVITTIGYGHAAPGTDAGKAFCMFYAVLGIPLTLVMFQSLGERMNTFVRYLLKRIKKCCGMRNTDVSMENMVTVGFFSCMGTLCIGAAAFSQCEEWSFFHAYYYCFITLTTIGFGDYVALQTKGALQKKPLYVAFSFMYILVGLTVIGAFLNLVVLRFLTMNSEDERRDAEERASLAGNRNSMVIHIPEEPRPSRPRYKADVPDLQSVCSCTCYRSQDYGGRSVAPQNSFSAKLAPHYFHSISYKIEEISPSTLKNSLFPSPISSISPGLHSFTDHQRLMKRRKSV
# KCNK9 block conf: KCNK9 potassium channel inhibitors, confirmation, HEK293 cells, thallium flux, duplicate | FluxOR thallium flux fluorescence | 4,900 compounds, 43% hits | inhibition, % at 10 µM | shares compounds with KCNK9 block;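 active = thallium signal inhibited by more than 5 SD of the compound-free buffer control wells, on both duplicate plates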;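 note: 0% = assay buffer control wells without compound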
# Kir21 sel: mouse Kir2.1 channel inhibition, confirmation, selectivity assay for KCNK9 modulator project, cell-based, HEK293, thallium flux. Kir2.1 cells, FluxOR thallium flux fluorescence. 4,900 compounds, 4% hits. shares compounds with KCNK9 block. inhibition, % at 10 µM;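 active = thallium signal drop more than 5 SD beyond the mean of the no-compound control wells, seen in both duplicate plates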;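 note: signal is fluorescence rise after thallium addition divided by baseline fluorescence; plate controls were assay buffer only for no effect and full block by chlorpromazine control for full effect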
# HEK293 Tl ctr: thallium flux in non-induced HEK293 cells, confirmation, counter-screen for KCNK9 inhibitor project, cell-based, second counter screen, non-induced KCNK9-HEK293. shares compounds with KCNK9 block. FluxOR thallium flux. inhibition, % at 10 µM. 4,900 compounds, 40% hits;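 active = thallium signal drop beyond 5 SD of the untreated control mean, on both duplicate plates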;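 note: plate controls were buffer only IC0 wells for no effect and SID17386958 at its maximal inhibitory level for full effect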
# * = called active by the depositor; i = inactive; · = not tested or not shown. Rows were chosen to be rich in hits. Some 3.1% of all compounds tested hit in one or more screens of this group.
SMILES,KCNK3 inh,KCNQ1 act,KCNQ1 inh,hERG protect,KCNK9 block,KCNK9 block conf,Kir21 sel,HEK293 Tl ctr
COc1ccc(NC(=O)C23CC4CC(C2)CC(c2ccc(C)cc2)(C4)C3)cc1,i,i,i,-12,i,i,i,i
COc1cccc(-c2c(C(=O)O)cc(O)c3ccc(OC)cc23)c1,i,·,·,·,·,·,·,·
S=c1[nH]nc(-c2ccco2)n1/N=C/c1ccc(Cl)cc1Cl,i,i,i,-6,i,·,·,·
COc1ccc(C(=O)N(Cc2nc(-c3ccc(C)cc3)no2)C2CCCCC2)cc1OC,i,i,i,-1,i,i,i,i
Cc1nn(-c2ccccc2)c(N2CCCC2)c1/C=N/NC(=O)c1ccccc1O,i,i,i,-21,i,·,·,·
COc1ccc(C(c2nnnn2Cc2ccccc2)N2CCN(c3ccccc3)CC2)cc1 (stereo not given),i,i,i,-4,i,·,·,·
C=CCNc1nc(Cl)nc(Nc2ccc([N+](=O)[O-])cc2)n1,i,i,i,-2,i,·,·,·
Cc1ccc(SCCNC(=O)c2ccc([N+](=O)[O-])c(C)c2)cc1,i,i,i,-7,i,i,i,i
Cc1cccc(NC(=O)CSc2nc3ccccc3nc2N2CCCC2)c1,i,i,i,-10,i,·,·,·
COc1cc(C2NC(=O)NC(c3ccccc3)=C2C(C)=O)c(Cl)cc1OCC(=O)O (stereo not given),i,i,i,1,i,·,·,·
Cc1cc(-c2nn(-c3ccccc3F)cc2CN2CCN(c3ccccn3)CC2)c(C)s1,i,i,i,-7,i,i,i,i
COC(=O)c1sccc1NC(=O)Nc1ccc(C)c(C)c1,i,i,i,-11,i,·,·,·
CC(Oc1ccccc1)C(=O)Nc1nnc(C2CCCCC2)s1 (stereo not given),i,i,i,-9,i,·,·,·
CSc1ccc(C(=O)N2CCc3ccc(NC(=O)c4ccccn4)cc3C2)cc1,i,i,i,-11,i,·,·,·
O=C1N2c3ccccc3CCc3cccc(c32)C1(O)C(F)(F)F (stereo not given),i,i,i,-8,i,·,·,·
Cc1csc(NC(=O)c2c(-c3ccccc3)noc2C)n1,i,i,i,-13,i,·,·,·
O=C1C=C(Nc2ccc(Cl)cc2)CC(c2ccccc2)C1 (stereo not given),i,i,i,-6,i,·,·,·
CSCCC(NS(=O)(=O)c1ccc(C)cc1)C(=O)N1CCN(C(c2ccccc2)c2ccccc2)CC1 (stereo not given),i,i,i,-14,-9.4*,35%*,i,32%*
O=C(Nc1cn(-c2ccccc2)nc1-c1ccc(Cl)cc1)c1ccccc1,i,i,i,-14,-9.2*,50%*,i,42%*
COc1ccc(Cl)cc1NC(=O)CSc1nnc(CNC(=O)c2cccs2)o1,i,i,i,-10,i,·,·,·
COc1ccc(S(=O)(=O)N2CCN(Cc3cc(=O)n4ccccc4n3)CC2)cc1,i,·,·,·,·,·,·,·
COC(=O)c1ccc(/C=N/N2CCN(Cc3ccc(C)cc3C)CC2)cc1,i,i,i,-12,i,i,i,i
O=c1cc(CSc2ccc(Cl)cc2)nc(-c2ccccn2)[nH]1,i,i,i,-5,i,·,·,·
CCOc1ccc(CCNS(=O)(=O)c2cnc[nH]2)cc1OCC,i,i,i,-6,i,·,·,·
COc1ccc(CCC(=O)N2CCN(S(=O)(=O)c3ccc(OC(F)(F)F)cc3)CC2)cc1,i,·,·,·,·,·,·,·
SMILES,KCNK3 inh,KCNQ1 act,KCNQ1 inh,hERG protect,KCNK9 block,KCNK9 block conf,Kir21 sel,HEK293 Tl ctr
CN(Cc1cccc(Cl)c1Cl)C(=O)c1cccc(S(=O)(=O)N2CCN(Cc3ccccc3)CC2)c1,i,i,i,-10,i,i,i,i
COc1ccc(-c2ocnc2C(=O)Nc2ccccc2N2CCCCC2)cc1,i,i,i,-8,-9.3*,i,i,28%*
Cc1ccc(NC(=O)CN2C(=O)S/C(=C\c3cc(C)n(-c4ccc(C(=O)O)cc4)c3C)C2=O)cc1,i,i,i,-12,i,i,i,i
CCCCCCCCCCn1c2c(c(=N)c3c1CCC3)CCC2,i,i,6*,58*,-18*,63%*,86%*,26%*
CCOc1ccc(NC(=S)Nc2ccc(OCC)cc2)cc1,i,i,i,-21,i,·,·,·
CSc1ccc(C(=O)C2CCCN(C(=O)c3cccc(N4CCOCC4)c3)C2)cc1 (stereo not given),i,i,i,-16,i,i,i,i
Cc1ccc(/C=C/C(=O)N2CCC(Cc3ccccc3)CC2)cc1,i,i,i,-14,i,i,i,26%*
COc1ccc(C(=O)CN2CCN(CCN3C(=O)c4cccc5cccc(c45)C3=O)CC2)cc1,i,i,i,-17,i,i,i,i
COc1ccccc1Cc1noc(COc2cccc(C)c2C)n1,i,i,i,-14,i,i,i,i
Clc1ccccc1OCc1nnc(-c2ccccc2Br)o1,i,i,i,1,i,·,·,·
CCOC(=O)C1(CCOc2ccccc2)CCN(Cc2ccc(O)c(OC)c2)CC1,i,i,i,-14,i,·,·,·
COCCCn1c(C(=O)N2CC(C)OC(C)C2)cc2c(=O)n3ccccc3nc21 (stereo not given),i,i,i,-4,i,·,·,·
COC(=O)c1ccc(-c2noc(CN(C)CCC3CCCCO3)n2)cc1 (stereo not given),i,i,i,-5,i,i,i,i
CC(=O)N1N=C(c2ccc(C)cc2)OC1c1ccc(C(C)C)cc1 (stereo not given),i,i,i,-9,i,i,i,30%*
O=C(c1ccccc1)c1nn(-c2cccc(Cl)c2)ccc1=O,i,i,i,-7,i,·,·,·
Cc1ccc2oc(C(=O)N(Cc3ccncc3)CC3CCCO3)c(C)c2c1 (stereo not given),i,i,i,-12,i,·,·,·

# Screens from PubChem.
